# Compound activity: PubChem, several laboratories
# LMPTP block – LMPTP phosphatase inhibitors, primary screen, biochemical, fluorescence intensity, uHTS | recombinant LMPTP-A, OMFP fluorogenic substrate | inhibition, % at 20 µM | 360,000 compounds, 0.22% hits | AID 651560, 2012;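 active = compounds that cut the enzyme signal by at least half of the control window in the single-dose screen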;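 note: plate controls were DMSO wells with enzyme plus substrate for no effect and substrate without enzyme for full effect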
#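 material = LMPTP-A | quantity = 0.625 nM enzyme | reagent = OMFP substrate, 400 µM final | buffer or medium = Bis-Tris pH 6.0, DTT, detergent | detection = endpoint fluorescence intensity from OMFP dephosphorylation | dosing = single 20 µM dose | read-out basis = % inhibition relative to no-enzyme and uninhibited control wells | control set = no-enzyme and uninhibited controls | timing = 50 min at room temperature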
# STEP block – STEP phosphatase inhibitors, primary screen, biochemical, fluorescence intensity, uHTS; Tyrosine-protein phosphatase non-receptor type 5 (Homo sapiens), P54829; recombinant STEP, OMFP fluorogenic substrate; inhibition, % at 20 µM; 360,000 compounds, 0.25% hits; AID 588621, 2011;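 active = inhibition at 20 µM, scaled per plate between control wells, above about 37%, limit read from the data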;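 note: 0% = DMSO with enzyme and substrate and 100% = substrate only without enzyme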
#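 System: STEP phosphatase, cell-free reaction; Buffer or medium: Bis-Tris pH 6.0 buffer with DTT, detergent; Incubation: 20 min at room temperature, dark; Measured by: fluorescence, 480/540 nm.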
# DNMT1 inh – human DNMT1 methyltransferase inhibitors, primary screen, biochemical, molecular beacon, fluorescence, HinP1I cleavage, uHTS. inhibition (reported as % activation of signal), % at 10 µM. 360,000 compounds, 0.83% hits; in the data active = inhibition above about 50%
# GRK2 inh – compounds blocking aptamer binding on GRK2 – biochemical, human GRK2, bead flow cytometry, HTS, primary screen; AID 488847, 2010; inhibition of aptamer binding, % at 10 µM; 330,000 compounds, 0.59% hits; FAM-aptamer displacement from GRK2; Beta-adrenergic receptor kinase 1 (Homo sapiens), P25098;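 active = inhibition of aptamer binding above 40%, roughly 3 SD of noise, on plates passing a quality check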;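 note: median bead fluorescence of bound FAM aptamer so fluorescent compounds give negative values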
# Target sequence (P25098 whole entry, looked up): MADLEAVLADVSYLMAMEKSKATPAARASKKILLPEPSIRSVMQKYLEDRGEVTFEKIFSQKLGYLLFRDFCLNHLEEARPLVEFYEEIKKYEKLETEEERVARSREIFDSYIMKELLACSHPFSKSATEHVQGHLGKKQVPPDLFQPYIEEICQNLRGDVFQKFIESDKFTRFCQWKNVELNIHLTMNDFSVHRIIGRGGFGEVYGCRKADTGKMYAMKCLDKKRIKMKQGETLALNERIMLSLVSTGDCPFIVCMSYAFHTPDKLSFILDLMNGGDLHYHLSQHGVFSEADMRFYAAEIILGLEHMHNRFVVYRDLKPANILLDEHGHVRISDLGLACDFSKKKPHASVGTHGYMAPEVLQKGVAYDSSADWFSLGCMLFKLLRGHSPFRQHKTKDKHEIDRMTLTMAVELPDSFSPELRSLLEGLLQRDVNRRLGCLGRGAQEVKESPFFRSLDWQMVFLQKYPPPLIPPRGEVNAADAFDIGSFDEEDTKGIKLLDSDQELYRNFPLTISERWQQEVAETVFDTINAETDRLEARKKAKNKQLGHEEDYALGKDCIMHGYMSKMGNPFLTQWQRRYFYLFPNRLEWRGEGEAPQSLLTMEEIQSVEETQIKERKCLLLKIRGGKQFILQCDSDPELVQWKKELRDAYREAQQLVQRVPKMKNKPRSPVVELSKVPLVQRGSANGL
# SUMO1-SIM PPI – modulators of SUMO1 protein-protein interactions, primary screen, biochemical, uHTS | Small ubiquitin-related modifier 1 (Homo sapiens), P63165 | SUMO1 binding to a labelled peptide, TR-FRET, 1 h | inhibition, % at 20 µM | 360,000 compounds, 0.33% hits | AID 602429, 2012; in the data active = inhibition above about 37%
# Target sequence (P63165 whole entry, looked up): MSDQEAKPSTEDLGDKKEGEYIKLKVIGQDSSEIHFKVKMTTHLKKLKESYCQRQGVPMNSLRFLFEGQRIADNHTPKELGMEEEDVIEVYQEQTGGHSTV
# Scp1 inh – Scp-1 phosphatase inhibitors, primary screen, biochemical, colorimetric, uHTS | Recombinant Scp1, phosphopeptide, malachite green phosphate absorbance | 340,000 compounds, 0.88% hits | inhibition, % at 20 µM | Carboxy-terminal domain RNA polymerase II polypeptide A small phosphatase 1 (Homo … | AID 493091, 2011;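 active = inhibition above about 50% at 20 µM, limit read from the data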;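 note: plate controls were DMSO wells with enzyme for no effect and wells lacking enzyme for full effect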
#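 Test system: SCP-1 phosphatase catalytic domain, residues 76-261 | Compound dosing: One concentration, 20 µM, with 1.0% DMSO | Schedule: 45 min room-temperature reaction, 5 min colour, 30 min stabiliser | Detection: Absorbance at 630 nm | Read-out basis: % inhibition of SCP-1 phosphate liberation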
# GRK2 CP1 – GRK2 aptamer-displacing inhibitors, retest, confirmation, biochemical, cherry pick 1, bead flow cytometry; bead-bound GRK2, FAM-aptamer displacement; 2,000 compounds, 4% hits; aptamer displacement, % at 10 µM; AID 504451, 2011; shares compounds with GRK2 inh;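 active = aptamer displacement above 40%, near three times the noise of non-fluorescent compounds, on plates passing quality checks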;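 note: negative values mostly reflect intrinsic compound fluorescence rather than true enhancement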
# Aptamer quench 1 – quenches fluorescent RNA aptamer, GRK2 hit artifact. shares compounds with GRK2 inh. fluorescence change (kMESF span), kMESF (no concentration beside the values). 110 tested, under 10 active. Fluorescent RNA aptamer beads, quenching, flow cytometry; stronger effect = higher value;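 active = compounds whose bead fluorescence drops by more than 37 kMESF across the dose range, marking them as dye quenchers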
# FAM quench CP1 – quenches fluorescent RNA aptamer, GRK2 hit artifact. 2,000 tested, under 10 active. Carboxyfluorescein RNA aptamer on beads, flow cytometry quenching; stronger effect = lower value. shares compounds with GRK2 inh. fluorescence response (% of DMSO), % at 10 µM. AID 504580;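 active = compounds that quench the bead-bound fluorescent RNA probe, cutting fluorescence to under half of the solvent control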;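 note: counterscreen run without GRK2 so only probe quenching by compound is measured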
# GRK2 confirm 2 – GRK2 aptamer-displacing inhibitors, hit retest, confirmation, biochemical, cherry pick 2, bead flow cytometry | shares compounds with GRK2 inh | bead-bound GRK2, FAM-aptamer displacement | inhibition of aptamer binding, % at 10 µM | 360 tested, under 10 active;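 active = inhibition of aptamer binding above 40%, about triple the noise seen with nonglowing compounds, on plates passing quality control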;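 note: negative values mostly come from compounds that fluoresce themselves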
# FAM quench SP – counter-screen for GRK2 binding hits: quenchers of fluorescent RNA aptamer; AID 588494; shares compounds with GRK2 inh; fluorescence response vs DMSO, % at 10 µM; 360 tested, under 10 active; carboxyfluorescein RNA aptamer beads, flow cytometry quenching; stronger effect = lower value;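 active = response vs DMSO under 50%, meaning signal dropped by over half, treated as fluorescence quencher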;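 note: labelled aptamer on streptavidin beads without GRK2 as a quench counter-screen; 100% = bead fluorescence of DMSO wells and lower means quenching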
# * = called active by the depositor; / = not tested or not shown. Compounds with a hit are over-represented: about 2.2% of the library has one in this group of screens.
SMILES,LMPTP block,STEP block,DNMT1 inh,GRK2 inh,SUMO1-SIM PPI,Scp1 inh,GRK2 CP1,FAM quench CP1,others
CCCCNC(=O)C1(C)CCN1C(=O)Cc1cccc2ccccc12 (stereo unspecified),-0.1,-3.5,2.4,/,-3.6,/,/,/,
Cc1onc(-c2ccccc2)c1C(=O)OCC(=O)c1ccc(F)cc1,-5.1,11.6,-2.9,/,-16.9,/,/,/,
CSc1ccc(NC(=O)C2(C)CCN2C(=O)Cc2ccc(C(C)(C)C)cc2)cc1 (stereo unspecified),5.3,1.6,-3.0,/,4.5,/,/,/,
CCOC(=O)Cc1cc(=O)n2[nH]c(C)c(-c3ccc(OC)cc3)c2n1,0.8,-0.1,0.3,71.0*,3.6,-1.6,-3.1,98.5,
NC(=O)CSc1cn(CCNC(=O)c2cccs2)c2ccccc12,-1.2,0.2,1.1,0.0,0.6,-14.0,/,/,GRK2 confirm 2=-17.0;FAM quench SP=101.0
Cc1cc(C)cc(C(=O)Nc2cccnc2)c1,0.1,-2.0,-0.5,82.0*,1.7,-5.1,-1.6,99.0,
COC(=O)Cc1c(O)ccn(C2CC2)c1=O,0.2,1.7,1.2,75.0*,6.5,-2.3,-7.1,101.7,
CCN(CC)c1ccc(-c2sc(Nc3ccccc3)n[n+]2-c2ccc(F)cc2)cc1,0.4,-6.7,15.9,0.0,-27.7,-1.9,/,/,
COc1ccc(NC(=O)C2CCCN2S(=O)(=O)c2ccc3c(c2)C(C)(C)C(=O)N3C)cc1 (stereo unspecified),0.3,0.3,-1.5,/,1.9,/,/,/,
Fc1ccc2cnc(-c3ccccc3F)cc2c1,2.4,1.1,-6.5,3.0,-10.4,-2.3,/,/,
O=C(O)C1Nc2c(O)cc(Cl)c([N+](=O)[O-])c2C2C=CCC12 (stereo unspecified),90.9*,97.3*,89.0*,69.0*,103.9*,62.0*,68.2*,94.8,Aptamer quench 1=-0.6
Cc1ccc(NC(=O)COc2ccc(C3SCCS3)cc2)cc1,-2.1,0.9,9.8,0.0,-2.8,-4.6,/,/,
COc1ccc(-c2csc(Nc3ccc(S(N)(=O)=O)cc3)n2)cc1,2.3,0.1,-33.0,44.0*,2.4,-0.2,/,/,GRK2 confirm 2=-10.8;FAM quench SP=100.0
CCCNC(=O)C1(C)CCCN(Cc2ccccc2F)C1 (stereo unspecified),-1.5,-0.8,-1.2,/,-2.5,/,/,/,
CCc1cccc(NC(=O)CCCN2C(=O)NC(C)(C)C2=O)c1,-1.8,-4.0,6.1,0.0,-1.2,-10.4,/,/,
O=C(CCSCCC(=O)N1CCCC1)N1CCCC1,0.6,0.1,0.3,45.0*,0.3,2.5,-3.6,95.6,
NC(=O)C(=O)N/N=C/c1cccc(C(F)(F)F)c1,1.3,2.8,2.4,61.0*,-0.3,-4.2,-0.3,101.1,
CSc1ccc(Cn2c(C)c(C(=O)NCc3ccc4c(c3)OCO4)sc2=O)cc1,3.0,4.1,-7.1,/,5.1,/,/,/,
O=C(Cc1cccs1)N/N=C/c1ccccn1,-1.5,-4.8,2.8,0.0,2.8,-6.6,/,/,
CC1CCN(C(=O)C(Cc2ccccc2)n2cccc2)CC1 (stereo unspecified),-0.9,1.8,2.6,56.0*,2.4,-3.0,2.8,100.3,
Fc1ccc2cc(-c3ccccc3F)ncc2c1,-0.4,0.4,1.2,100.0*,-16.1,-3.8,/,/,GRK2 confirm 2=-32.7;FAM quench SP=103.0
Cc1cccc(C)c1NC(=O)C(c1ccncc1)N1CCN(CCN(C)C)CC1 (stereo unspecified),-6.4,/,/,/,-1.8,/,/,/,
O=C(N[C@@H]1CC[C@@H](CCNS(=O)(=O)c2ccc(Cl)cc2)O[C@@H]1CO)c1cccnc1,-1.8,/,/,/,5.8,/,/,/,
COc1ccc(-n2c(C)cc(C(=O)CSc3nnc(-c4ccoc4C)n3C)c2C)cc1,0.2,4.4,-12.8,91.0*,-2.4,8.7,1.5,100.4,
CCN(C(=O)COC(=O)c1cc(=O)[nH]c2ccccc12)C1CCS(=O)(=O)C1 (stereo unspecified),0.1,-0.2,4.5,49.0*,-18.0,7.7,-15.6,95.4,
SMILES,LMPTP block,STEP block,DNMT1 inh,GRK2 inh,SUMO1-SIM PPI,Scp1 inh,GRK2 CP1,FAM quench CP1,others
O=C(Nc1ccc2c(c1)OCCO2)c1ccc(Br)s1,1.3,-6.2,-0.3,0.0,3.1,-13.8,3.1,102.1,
COCCNC(=O)c1ccc(Cl)c(S(=O)(=O)Nc2cccc(C)c2C)c1,-0.5,-1.2,-1.8,65.0*,-4.0,-12.6,/,/,GRK2 confirm 2=22.3;FAM quench SP=99.0
O=C(CSc1nc2ccccc2[nH]1)Nc1ccc2c(c1)OCCO2,1.1,-1.6,-1.3,0.0,-0.7,-0.6,/,/,GRK2 confirm 2=-48.5;FAM quench SP=100.0
COCCN(CCOC)Cc1cc(=O)oc2ccc3ccccc3c12,0.4,2.2,-0.1,/,-24.4,/,/,/,
CCC1SC(=Nc2cccc(C)c2)NC1=O (stereo unspecified),0.0,-2.2,0.6,0.0,-1.7,0.3,/,/,
Oc1ccc(-c2nccc(-c3ccc(Br)cc3)n2)cc1,3.6,-0.8,-2.8,6.0,4.8,-1.1,-5.3,100.2,
